Measured values pooled from the literature.
Protocols differ between the studies behind these lines.
Effect on: cell growth or viability

Structure (SMILES) | cell line | test | conditions | measurement | value
CCCCCCCCCCCCCCCCCCOc1ccc(CC(=O)OCC[N+](C)(C)C)cc1 | NCI-H226 | SRB | 10 µM | inhibition | 4.87%
COc1ccc(Nc2ncnc3c2ncn3Cc2ccc(C(=O)NO)cc2)cc1 | U-937 | MTT | 72 h | IC50 | 1230 nM
COc1cccc2c1cc1c3c(cc4c(c32)OCO4)C(=O)N1C | HuCC-A1 | MTT | 75 h | IC50 | 26000 nM
CC(C)(C)c1cnc(CSc2cnc(NC(=O)C3CCN(C(=O)CCCCCCCN4Cc5cc6c(cc5C4)C(=O)N(C4CCC(=O)NC4=O)C6=O)CC3)s2)o1 (stereo not shown) | NCI-H226 | MTT | – | IC50 | 57 nM
COc1cccc2c1C(=O)c1c(O)c3c(c(O)c1C2=O)C[C@@](O)(C(=O)CO)C[C@@H]3O[C@H]1C[C@H](N)[C@H](O)[C@H](C)O1 | HuCC-A1 | MTT | 48 h | IC50 | 860 nM
CCc1nc(C(N)=O)c(Nc2ccc(N3CCC(N4CCN(C)CC4)CC3)c(OC)c2)nc1NC1CCOCC1 | U-937 | – | 72 h | GI50 | 4390 nM
CCCCCCCCCCCCCCCCCCOc1cccc(CC(=O)OCCC[N+](C)(C)C)c1 | NCI-H226 | SRB | 10 µM | inhibition | 15%
Cc1n[nH]c2ccc3nc(-c4ccc(C(=O)NCCN(C)C)cc4)c4c(c3c12)CCCCC4 | ML-2 | – | 72 h | GI50 | 1070 nM
Nc1ccccc1NC(=O)c1ccc(Cn2cnc3c(Nc4ccc(Cl)cc4)ncnc32)cc1 | U-937 | MTT | 72 h | IC50 | 920 nM
CN(C)CCNC(=O)c1ccc(-c2nc3ccc4[nH]ncc4c3c3c2CCCC3)c(F)c1 | U-937 | – | 72 h | GI50 | 2150 nM
CCCCCCCCCCCCCCCCCCOc1ccc(CC(=O)OCC[N+](CC)(CC)CC)cc1 | NCI-H226 | SRB | 10 µM | inhibition | 16.1%
C=C1C[C@@]23CC[C@H]4[C@@](C)(CCC[C@@]4(C)C(=O)O)[C@@H]2CC[C@@H]1C3 | HuCC-A1 | MTT | 75 h | IC50 | 108000 nM
CCCCCCCCCCCCCCCCCCOc1cccc(CC(=O)OCC[N+]2(C)CCCC2)c1 | NCI-H226 | SRB | 10 µM | inhibition | 14.6%
Cc1nc(Nc2ncc(C(=O)Nc3c(C)cccc3Cl)s2)cc(N2CC[C@H](O)C2)n1 | SU-DHL-8 | ATP luminescence | 10 µM, 72 h | inhibition | 8%
Cc1n[nH]c2ccc3nc(-c4ccc(C(=O)NCCN(C)C)cc4)c4c(c3c12)CCCC4 | ML-2 | – | 72 h | GI50 | 429 nM
CCCCCCCCCCCCCCCCCCOc1ccccc1CC(=O)OCC[N+]1(C)CCCCC1 | NCI-H226 | SRB | 10 µM | inhibition | 71.9%
CC1=CC(=O)c2ccccc2C1=O | HuCC-A1 | MTT | – | IC50 | 23000 nM
CC(C)(C)c1cc(NC(=O)Nc2ccc(-c3cn4c(n3)sc3cc(OCCN5CCOCC5)ccc34)cc2)no1 | ML-2 | – | 72 h | GI50 | > 10000 nM
CCCCCCCCCCCCCCCCCCOc1ccc(CC(=O)OCC[N+]2(C)CCCC2)cc1 | NCI-H226 | SRB | 10 µM | inhibition | 7.36%
COc1cccc2c1C(=O)c1c(O)c3c(c(O)c1C2=O)C[C@@](O)(C(=O)CO)C[C@@H]3O[C@H]1C[C@H](N)[C@H](O)[C@H](C)O1 | MINO | – | 96 h | IC50 | 11.7 nM
Cc1n[nH]c2ccc3nc(-c4ccc(C(=O)NCCN(C)C)cc4F)c4c(c3c12)CCCC4 | U-937 | – | 72 h | GI50 | 183 nM
O=C(NO)c1ccc(Cn2cnc3c(Nc4cccc([N+](=O)[O-])c4)ncnc32)cc1 | U-937 | MTT | 72 h | IC50 | 1990 nM
CN(C)CCNC(=O)c1ccc(-c2nc3ccc4[nH]ncc4c3c3c2CCCCC3)cc1 | ML-2 | – | 72 h | GI50 | 698 nM
CCCCCCCCCCCCCCCCCCOc1ccccc1CC(=O)OCC[N+]1(C)CCCC1 | NCI-H226 | SRB | 10 µM | inhibition | 86.6%
CN1CCC(NC2CCc3[nH]c4c(C(N)=O)ccc(-c5ccccc5Cl)c4c3C2)CC1 (stereo not shown) | MINO | – | 96 h | IC50 | 27.3 nM
O=C(NO)c1ccc(Cn2cnc3c(Nc4ccc(Br)cc4F)ncnc32)cc1 | U-937 | MTT | 72 h | IC50 | 2160 nM
CCCCCCCCCCCCCCCCCCOc1cccc(CC(=O)OCC[N+]2(C)CCCCC2)c1 | NCI-H226 | SRB | 10 µM | inhibition | 10.8%
CN(C)CCNC(=O)c1ccc(-c2nc3ccc4[nH]ncc4c3c3c2CCCC3)cc1 | ML-2 | – | 72 h | GI50 | 152 nM
